Results reported in ChEMBL document CHEMBL3526048, “In vitro metabolism of rivoglitazone, a novel peroxisome proliferator-activated receptor γ agonist, in rat, monkey, and human liver microsomes and freshly isolated hepatocytes” (Drug Metab Dispos, 2011).

Experiments:
[1] = Drug metabolism in human hepatocytes assessed as formation of (2S,3S,4S,5R,6R)-6-((1-carboxy-2-(4-((6-methoxy-1-methyl-1H-benzo[d]imidazol-2-yl)methoxy)phenyl)ethylthio)carbonylamino)-3,4,5-trihydroxytetrahydro-2H-pyran-2-carboxylic acid at 30 uM after 3 hrs by radio-HPLC/LC-MS/MS analysis in presence of UDPGA and UDPGA/SAM; assay type: ADME, cell-based, Hepatocyte
Cytochrome P450 3A4 = Cytochrome P450 3A4 (Homo sapiens, UniProt P08684); experiment: Activity of human CYP3A4 expressed in microsomes isolated from baculovirus infected insect cell assessed as enzyme-mediated 2-hydroxy-3-(4-((6-methoxy-1-methyl-1H-benzo[d]imidazol-2-yl)methoxy)phenyl)propanamide formation at 20 uM after 2 hrs by radio-HPLC/LC-MS/MS analysis in presence of NADPH-generating system and NADPH-generating system/SAM; assay type: ADME
Cytochrome P450 3A4, sequence (P08684 whole entry): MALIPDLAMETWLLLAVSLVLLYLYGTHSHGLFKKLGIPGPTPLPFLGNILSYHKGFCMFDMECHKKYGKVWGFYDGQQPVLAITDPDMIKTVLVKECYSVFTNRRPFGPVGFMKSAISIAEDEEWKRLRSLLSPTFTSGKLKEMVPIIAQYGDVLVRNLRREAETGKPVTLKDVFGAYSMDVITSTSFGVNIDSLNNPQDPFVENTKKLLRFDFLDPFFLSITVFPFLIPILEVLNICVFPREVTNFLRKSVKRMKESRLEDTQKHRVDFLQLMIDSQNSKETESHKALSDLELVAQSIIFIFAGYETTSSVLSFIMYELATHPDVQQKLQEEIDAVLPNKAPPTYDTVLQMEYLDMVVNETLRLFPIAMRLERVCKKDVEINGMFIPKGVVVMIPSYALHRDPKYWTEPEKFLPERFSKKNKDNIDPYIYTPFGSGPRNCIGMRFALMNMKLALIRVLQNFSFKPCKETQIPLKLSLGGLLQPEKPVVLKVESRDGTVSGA

[2] = Drug metabolism in monkey hepatocytes assessed as formation of 2-hydroxy-3-(4-((6-methoxy-1-methyl-1H-benzo[d]imidazol-2-yl)methoxy)phenyl)propanamide at 30 uM after 3 hrs by radio-HPLC/LC-MS/MS analysis in presence of NADPH-generating system and NADPH-generating system/SAM; details: cynomolgus monkey
[3] = target: T1, UDP-glucuronosyltransferase 1A6 (Homo sapiens, UniProt P19224); experiment: Activity of human UGT1A6 expressed in microsomes isolated from baculovirus infected insect cell assessed as enzyme-mediated (2S,3S,4S,5R,6R)-6-((1-carboxy-2-(4-((6-methoxy-1-methyl-1H-benzo[d]imidazol-2-yl)methoxy)phenyl)ethylthio)carbonylamino)-3,4,5-trihydroxytetrahydro-2H-pyran-2-carboxylic acid formation at 20 uM after 4 hrs by radio-HPLC/LC-MS/MS analysis in presence of UDPGA; assay type: ADME
T1 sequence (P19224 whole entry): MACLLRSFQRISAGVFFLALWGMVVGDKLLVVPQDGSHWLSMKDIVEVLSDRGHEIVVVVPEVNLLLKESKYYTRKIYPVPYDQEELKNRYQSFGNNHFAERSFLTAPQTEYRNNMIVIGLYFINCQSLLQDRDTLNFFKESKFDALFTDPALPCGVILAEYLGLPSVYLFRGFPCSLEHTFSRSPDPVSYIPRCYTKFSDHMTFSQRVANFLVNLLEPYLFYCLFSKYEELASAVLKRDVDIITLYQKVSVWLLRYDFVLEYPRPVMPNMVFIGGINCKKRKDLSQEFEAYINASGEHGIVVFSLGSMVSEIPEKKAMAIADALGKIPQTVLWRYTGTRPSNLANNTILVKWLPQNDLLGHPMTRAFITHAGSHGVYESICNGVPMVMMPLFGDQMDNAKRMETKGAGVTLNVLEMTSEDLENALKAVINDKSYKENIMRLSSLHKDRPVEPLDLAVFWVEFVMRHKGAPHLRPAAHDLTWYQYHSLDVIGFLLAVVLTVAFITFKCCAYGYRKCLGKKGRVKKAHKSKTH

[4] = target: T2, UDP-glucuronosyltransferase 1A3 (Homo sapiens, UniProt P35503); experiment: Activity of human UGT1A3 expressed in microsomes isolated from baculovirus infected insect cell assessed as enzyme-mediated (2S,3S,4S,5R,6R)-3,4,5-trihydroxy-6-(5-(4-((6-methoxy-1-methyl-1H-benzo[d]imidazol-2-yl)methoxy)benzyl)-2,4-dioxothiazolidin-3-yl)tetrahydro-2H-pyran-2-carboxylic acid formation at 20 uM after 4 hrs by radio-HPLC/LC-MS/MS analysis in presence of UDPGA and UDPGA/SAM; assay type: ADME
T2 sequence (P35503 whole entry): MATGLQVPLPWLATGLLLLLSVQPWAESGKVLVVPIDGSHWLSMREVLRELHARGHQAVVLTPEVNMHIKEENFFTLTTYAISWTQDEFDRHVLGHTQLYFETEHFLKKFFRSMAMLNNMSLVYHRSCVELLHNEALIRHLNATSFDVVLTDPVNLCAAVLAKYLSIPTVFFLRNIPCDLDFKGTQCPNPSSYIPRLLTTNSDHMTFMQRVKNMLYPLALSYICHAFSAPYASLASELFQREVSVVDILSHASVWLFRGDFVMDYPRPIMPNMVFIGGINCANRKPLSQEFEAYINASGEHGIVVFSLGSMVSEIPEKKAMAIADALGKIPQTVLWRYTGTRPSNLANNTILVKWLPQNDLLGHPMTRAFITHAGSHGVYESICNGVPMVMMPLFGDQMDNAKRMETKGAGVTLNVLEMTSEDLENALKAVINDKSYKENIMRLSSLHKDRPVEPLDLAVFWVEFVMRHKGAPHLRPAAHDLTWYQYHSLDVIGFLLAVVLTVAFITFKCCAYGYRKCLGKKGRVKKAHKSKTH
Method in brief: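 Alamethicin (50 μg/mg protein, 15 min on ice) pretreated expressed human UGT microsomes (1 mg/ml protein) from baculovirus-infected insect cells. Incubation with [¹⁴C]rivoglitazone (20 μM) in 100 mM Tris-HCl (pH 7.5) with 10 mM MgCl₂, started by 5 mM UDPGA, 4 h at 37°C with shaking. UGT insect-cell control supersomes were run alongside. Acetonitrile stop, concentrated supernatant analysed by radio-HPLC, LC-MS and LC-MS/MS.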

Cytochrome P450 3A5 = Cytochrome P450 3A5 (Homo sapiens, UniProt P20815); experiment: Activity of human CYP3A5 expressed in microsomes isolated from baculovirus infected insect cell assessed as enzyme-mediated 3-(4-((6-methoxy-1-methyl-1H-benzo[d]imidazol-2-yl)methoxy)phenyl)-2-(methylthio)propanamide formation at 20 uM after 2 hrs by radio-HPLC/LC-MS/MS analysis in presence of NADPH-generating system/SAM; assay type: ADME
Cytochrome P450 3A5, sequence (P20815 whole entry): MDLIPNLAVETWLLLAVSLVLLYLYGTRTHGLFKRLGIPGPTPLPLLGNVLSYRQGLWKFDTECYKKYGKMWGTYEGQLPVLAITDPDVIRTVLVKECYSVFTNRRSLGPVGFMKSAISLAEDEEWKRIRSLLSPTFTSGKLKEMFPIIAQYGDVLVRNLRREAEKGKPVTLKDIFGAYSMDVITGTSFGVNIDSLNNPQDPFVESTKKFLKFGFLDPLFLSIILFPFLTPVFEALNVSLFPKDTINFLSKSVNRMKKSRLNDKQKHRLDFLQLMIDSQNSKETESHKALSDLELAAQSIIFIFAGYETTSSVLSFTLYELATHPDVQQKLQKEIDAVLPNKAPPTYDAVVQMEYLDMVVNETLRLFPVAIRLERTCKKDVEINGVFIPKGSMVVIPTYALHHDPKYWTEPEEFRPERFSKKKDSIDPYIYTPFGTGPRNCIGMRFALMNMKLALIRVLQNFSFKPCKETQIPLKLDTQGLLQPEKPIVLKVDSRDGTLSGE
Method in brief: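 cDNA-expressed human CYP3A5 in baculovirus-insect-cell microsomes (1 mg/ml protein) was incubated with [¹⁴C]rivoglitazone (20 μM) in 50 mM potassium phosphate (pH 7.4) or 100 mM Tris-HCl (pH 7.5). NADPH-generating system: 2 mM NADP⁺, 20 mM glucose 6-phosphate, 2 units/ml G6PDH, 10 mM MgCl₂. Incubation ran 2 h at 37°C with shaking; insect-cell control supersomes served as control. Acetonitrile stop, supernatant concentrated, then radio-HPLC, LC-MS and LC-MS/MS.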

Cytochrome P450 2D6 = Cytochrome P450 2D6 (Homo sapiens, UniProt P10635); experiment: Activity of human CYP2D6 expressed in microsomes isolated from baculovirus infected insect cell assessed as enzyme-mediated 2-((4-((2,4-dioxothiazolidin-5-yl)methyl)phenoxy)methyl)-1-methyl-1H-benzo[d]imidazol-6-yl hydrogen sulfate formation at 20 uM after 2 hrs by radio-HPLC/LC-MS/MS analysis; assay type: ADME
Cytochrome P450 2D6, sequence (P10635 whole entry): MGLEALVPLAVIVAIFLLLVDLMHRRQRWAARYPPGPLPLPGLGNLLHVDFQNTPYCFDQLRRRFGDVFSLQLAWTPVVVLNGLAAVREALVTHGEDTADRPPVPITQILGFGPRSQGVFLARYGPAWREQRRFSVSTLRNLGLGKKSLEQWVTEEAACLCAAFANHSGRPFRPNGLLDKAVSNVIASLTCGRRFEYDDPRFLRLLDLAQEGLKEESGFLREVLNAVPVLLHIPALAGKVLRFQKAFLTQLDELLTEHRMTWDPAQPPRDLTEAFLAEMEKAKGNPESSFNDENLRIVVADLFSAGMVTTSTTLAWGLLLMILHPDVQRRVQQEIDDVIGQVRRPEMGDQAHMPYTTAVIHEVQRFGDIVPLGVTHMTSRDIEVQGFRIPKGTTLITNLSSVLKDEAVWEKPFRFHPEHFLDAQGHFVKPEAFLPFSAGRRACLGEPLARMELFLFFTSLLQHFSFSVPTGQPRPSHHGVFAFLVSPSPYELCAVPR
Method in brief: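 Baculovirus-insect-cell microsomes expressing the human CYP (1 mg/ml protein) were incubated with [14C]rivoglitazone (20 μM) in 50 mM potassium phosphate (pH 7.4) or 100 mM Tris-HCl (pH 7.5) with an NADPH-generating system (2 mM NADP+, 20 mM glucose 6-phosphate, 2 units/ml G6PDH, 10 mM MgCl2) for 2 h at 37°C. Insect-cell control supersomes served as the control. Reactions were stopped with acetonitrile, and the concentrated supernatants were analysed by radio-HPLC, LC-MS and LC-MS/MS.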

Q: For COc1ccc2nc(COc3ccc(C[14CH]4SC(=O)NC4=O)cc3)n(C)c2c1.Cl (racemic), which Drug metabolism [1] is on record?
A: The Drug metabolism was “metabolite_detected”.

Q: And the Drug metabolism (Cytochrome P450 3A4)?
A: Its Drug metabolism is “metabolite_detected”.

Q: And the Drug metabolism [2]?
A: Its Drug metabolism is “metabolite_not_detected”.

Q: And the Drug metabolism [3]?
A: The Drug metabolism was “metabolite_not_detected”.

Q: What about the Drug metabolism [4] of the same molecule?
A: Its Drug metabolism is “metabolite_detected”.

Q: What about the Drug metabolism (Cytochrome P450 3A5) of the same molecule?
A: Its Drug metabolism is “metabolite_not_detected”.

Q: And the Drug metabolism (Cytochrome P450 2D6)?
A: Its Drug metabolism is “metabolite_not_detected”.
